Assays:
[1] = Phase Ic study: pharmacokinetics of BI 1015550 in plasma; assay type: in vivo, human
How it was run: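 IPF patients received oral 18 mg twice daily. Plasma Cmax and AUCτ,1 were taken after the first dose on day 1, and Cmax,ss and AUCτ,ss after the morning dose on day 14. Accumulation ratios were calculated as steady-state over single-dose values. Results are reported as geometric mean with gCV.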

[2] = Phase I study: pharmacokinetics of BI 1015550 in plasma and urine; assay type: in vivo, human; settings: for AUCτ,1 / Cmax / RA,AUC (accumulation ratio) / RA,Cmax (accumulation ratio) / AUCτ,ss / CLR,0–120 (renal clearance) / fe0–120 (fraction excreted unchanged in urine 0–120 h) / AUC0−∞: gMean; for AUCτ,ss: steady state
How it was run: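 Oral test compound was given to healthy males as single doses (36 or 48 mg, fasted) or 6 or 12 mg twice daily (fed). Twice-daily dosing was a morning dose on day 1, none on day 2 (34-h sampling), days 3–13 twice daily, and a morning dose on day 14. Read-outs were plasma Cmax, AUC0–∞, first-dose and steady-state AUCτ, accumulation ratios and 0–120 h urinary excretion, reported as gMean with gCV.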

[3] = test system: patients with idiopathic pulmonary fibrosis; assay: Phase Ic study; assay type: in vivo, human
How it was run: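 Randomised, double-blind, placebo-controlled within-dose-group study at 11 European sites. Patients with IPF, aged ≥40 years, had no nintedanib or pirfenidone within 30 days and none planned. Dosing was oral, 18 mg twice daily, for up to 12 weeks, reduced to 4 weeks by amendment. Drug-related AEs were graded mild, moderate or severe. ECG, laboratory tests and suicidality were also assessed. Descriptive statistics only.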

[4] = test system: healthy male subjects; assay: Phase I study; assay type: in vivo, human; settings: for Body weight, mean±SD change from baseline: placebo 0.21±1.06
How it was run: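 Healthy males aged 18–45 years with BMI 18.5–29.9 kg·m−2, partially randomised to oral test compound or matching placebo. Single doses were 36 or 48 mg, fasted and patient-blinded. Twice-daily doses were 6 or 12 mg over 14 days, fed and double-blind. Drug-related AEs were graded mild, moderate or severe. ECG, laboratory tests and, for multiple dosing, suicidality were also assessed. Descriptive statistics only.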

[5] = test system: patients with idiopathic pulmonary fibrosis; assay: Phase Ic study: exploratory lung function efficacy endpoints; assay type: in vivo, human; settings: IPF, 18 mg twice daily
[6] = test system: human lung fibroblast; settings: in vitro; cited from earlier work
[7] = after single and multiple oral administration
[8] = IPF, 18 mg twice daily, placebo 40.0%

Which “Exposure predictions (AUC0-24,ss) versus predefined exposure threshold” value ([1]; 24 mg twice-daily dose group (not dosed)) does the source give for `[O-][S+]1CCc2nc(N3CCC(c4ncc(Cl)cn4)CC3)nc(NC3(CO)CCC3)c21` (centres unmarked) [BI 1015550] here?
The value was “exceeded the predefined exposure threshold”.

What about the “Administrations until 95% of the steady-state concentration was reached” value ([1]; IPF, 18 mg twice daily) of the same molecule?
The value was “approximately five”.

What about the “Accumulation ratio based on AUCτ” value ([1]; gMean, IPF, 18 mg twice daily) of the same molecule?
Its value is 1.87.

What about the “Accumulation ratio based on Cmax” value ([1]; gMean, IPF, 18 mg twice daily) of the same molecule?
Its value is 1.66.

What about the “AUCτ,1” value ([1]; gMean, IPF, 18 mg twice daily, day 1 after first dose, n=10, gCV 18.2%) of the same molecule?
The value was 1.99 µM·h.

And the Cmax ([1]; gMean, IPF, 18 mg twice daily, day 1 after first dose, n=10, gCV 23.1%)?
Its Cmax is 277 nM.

And the “AUCτ,ss” value ([1]; gMean, IPF, 18 mg twice daily, day 14 steady state, n=10, gCV 49.5%)?
The value was 3.72 µM·h.

What about the “Difference in pharmacokinetic parameters between healthy volunteers and patients with IPF” value ([1]; in vivo) of the same molecule?
Its value is “no difference”.

And the “Dose proportionality of AUC” value ([2]; 36 mg to 48 mg single dose and 6 mg to 12 mg twice daily)?
Its value is “dose-proportional increase in AUC”.

What about the “Median time from last dosing to the maximum measured concentration” value [2, 7] of the same molecule?
The value was 1.25 to 1.52 h.

And the Terminal half-lives [2, 7]?
Its Terminal half-lives is 16 to 27 h.

And the “AUCτ,1” value ([2]; MRD 6 mg twice daily, after first dose, fed, n=8, gCV 24.8%)?
Its value is 0.564 µM·h.

What about the Cmax ([2]; MRD 6 mg twice daily, after first dose, fed, n=8, gCV 28.2%) of the same molecule?
The Cmax was 103 nM.

What about the “RA,AUC (accumulation ratio)” value ([2]; MRD 6 mg twice daily, fed, n=8, gCV 9.91%) of the same molecule?
Its value is 1.85.

And the “RA,Cmax (accumulation ratio)” value ([2]; MRD 6 mg twice daily, fed, n=8, gCV 35.0%)?
The value was 1.60.

What about the “AUCτ,ss” value ([2]; MRD 6 mg twice daily, fed, n=8, gCV 25.7%) of the same molecule?
Its value is 1.05 µM·h.

What about the “AUCτ,1” value ([2]; MRD 12 mg twice daily, after first dose, fed, n=8, gCV 15.9%) of the same molecule?
The value was 1.37 µM·h.

What about the Cmax ([2]; MRD 12 mg twice daily, after first dose, fed, n=8, gCV 29.9%) of the same molecule?
The Cmax was 229 nM.

What about the “RA,AUC (accumulation ratio)” value ([2]; MRD 12 mg twice daily, fed, n=8, gCV 14.8%) of the same molecule?
The value was 1.68.

And the “RA,Cmax (accumulation ratio)” value ([2]; MRD 12 mg twice daily, fed, n=8, gCV 23.6%)?
The value was 1.52.

What about the “AUCτ,ss” value ([2]; MRD 12 mg twice daily, fed, n=8, gCV 15.8%) of the same molecule?
The value was 2.3 µM·h.

What about the “CLR,0–120 (renal clearance)” value ([2]; SRD 36 mg, fasted, n=4, gCV 21.5%) of the same molecule?
The value was 30.5^+ mL·min^−1.

What about the “fe0–120 (fraction excreted unchanged in urine 0–120 h)” value ([2]; SRD 36 mg, fasted, n=5, gCV 45.2%) of the same molecule?
Its value is 12.5^¶ %.

What about the Cmax ([2]; SRD 36 mg, fasted, n=6, gCV 20.7%) of the same molecule?
Its Cmax is 710 nM.

And the “AUC0−∞” value ([2]; SRD 36 mg, fasted, n=6, gCV 21.2%)?
Its value is 5910 nmol·h/L.

What about the “fe0–120 (fraction excreted unchanged in urine 0–120 h)” value ([2]; SRD 48 mg, fasted, n=4, gCV 13.4%) of the same molecule?
Its value is 12.1^+ %.

What about the “CLR,0–120 (renal clearance)” value ([2]; SRD 48 mg, fasted, n=4, gCV 20.6%) of the same molecule?
The value was 25.2^+ mL·min^−1.

And the “AUC0−∞” value ([2]; SRD 48 mg, fasted, n=5, gCV 17.2%)?
The value was 8700^¶ nmol·h·L^−1.

What about the Cmax ([2]; SRD 48 mg, fasted, n=6, gCV 15.5%) of the same molecule?
The Cmax was 955 nM.

What about the Steady state reached ([2]; multiple twice-daily administrations) of the same molecule?
The Steady state reached was no more than 6 days.

And the “Mean observed weight loss” value ([3]; IPF patients treated for up to 12 weeks, placebo –1.18)?
The value was “–1.74 kg”.

And the “12-lead ECG or vital signs” value ([3]; IPF, 18 mg twice daily)?
Its value is “no clinically relevant findings”.

What about the “C-reactive protein (laboratory tests)” value ([3]; IPF, 18 mg twice daily) of the same molecule?
Its value is “slight increase”.

What about the Deaths ([3]; IPF, 18 mg twice daily) of the same molecule?
The Deaths was “no reported deaths”.

What about the Diarrhoea ([3]; IPF, 18 mg twice daily) of the same molecule?
The Diarrhoea was 40.0%.

What about the Nasopharyngitis ([3]; IPF, 18 mg twice daily) of the same molecule?
Its Nasopharyngitis is 40%.

What about the “Severe AE (considered drug related, led to discontinuation)” value ([3]; IPF, 18 mg twice daily) of the same molecule?
The value was “one severe AE of insomnia”.

What about the “Suicidal ideation or behaviour (C-SSRS)” value ([3]; IPF, 18 mg twice daily) of the same molecule?
The value was “no cases”.

What about the “Body weight, difference between the two treatment groups” value ([3]; IPF, 18 mg twice daily vs placebo) of the same molecule?
The value was “no notable difference”.

And the “AE leading to discontinuation of study drug” value ([3]; IPF, 18 mg twice daily, n=10)?
Its value is 1 (10.0) n (%).

What about the “Investigator-defined drug-related AE” value ([3]; IPF, 18 mg twice daily, n=10) of the same molecule?
Its value is 9 (90.0) n (%).

And the “Patients requiring or prolonging hospitalisation” value ([3]; IPF, 18 mg twice daily, n=10)?
Its value is 1 (10.0) n (%).

What about the “Patients with AESI (hepatic injury)” value ([3]; IPF, 18 mg twice daily, n=10) of the same molecule?
Its value is 0 (0.0) n (%).

And the “Patients with SAEs” value ([3]; IPF, 18 mg twice daily, n=10)?
Its value is 1 (10.0) n (%).

What about the “Patients with other significant AEs according to ICH E3” value ([3]; IPF, 18 mg twice daily, n=10) of the same molecule?
Its value is 1 (10.0) n (%).

What about the “Severe AEs” value ([3]; IPF, 18 mg twice daily, n=10) of the same molecule?
Its value is 1 (10.0) n (%).

And the Gastrointestinal disorders [3, 8]?
The Gastrointestinal disorders was 80.0%.

What about the Infections and infestations [3, 8] of the same molecule?
Its Infections and infestations is 50.0%.

And the “Patients with drug-related AEs” value ([3]; IPF, 18 mg twice daily, placebo 60.0%)?
Its value is 90.0%.

What about the “Subjects with any AE” value ([4]; MRD 6 mg twice daily, n=8) of the same molecule?
The value was 2 (25.0) n (%).

And the “Subjects with investigator-defined drug-related AEs” value ([4]; MRD 6 mg twice daily, n=8)?
Its value is 2 (25.0) n (%).

What about the “Body weight, mean±SD change from baseline” value ([4]; MRD 6 mg twice daily) of the same molecule?
Its value is “–1.21±0.43 kg”.

And the “Clinically relevant laboratory finding: increase in blood triglycerides, considered drug-related” value ([4]; MRD 12 mg twice daily)?
The value was “one subject”.

And the “Subjects with any AE” value ([4]; MRD 12 mg twice daily, n=8)?
The value was 5 (62.5) n (%).

And the “Subjects with investigator-defined drug-related AEs” value ([4]; MRD 12 mg twice daily, n=8)?
The value was 4 (50.0) n (%).

And the “Body weight, mean±SD change from baseline” value ([4]; MRD 12 mg twice daily)?
The value was “–1.34±1.61 kg”.

What about the “Suicidal ideation or behaviour (C-SSRS)” value ([4]; MRD part) of the same molecule?
The value was “No incidence”.

And the Gastrointestinal disorders ([4]; MRD part, placebo 12.5%)?
The Gastrointestinal disorders was 18.8%.

What about the “Nervous system disorders (headache)” value ([4]; MRD part, placebo 12.5%) of the same molecule?
The value was 31.3%.

What about the “Subjects with AEs” value ([4]; MRD part, placebo 37.5%) of the same molecule?
The value was 43.8%.

What about the “Subjects with any AE” value ([4]; MRD total, n=16) of the same molecule?
The value was 7 (43.8) n (%).

What about the “Subjects with investigator-defined drug-related AEs” value ([4]; MRD total, n=16) of the same molecule?
Its value is 6 (37.5) n (%).

What about the “Subjects with any AE” value ([4]; SRD 36 mg single dose, n=6) of the same molecule?
Its value is 4 (66.7) n (%).

And the “Subjects with investigator-defined drug-related AEs” value ([4]; SRD 36 mg single dose, n=6)?
Its value is 2 (33.3) n (%).

And the “Subjects with any AE” value ([4]; SRD 48 mg single dose, n=6)?
Its value is 4 (66.7) n (%).

And the “Subjects with investigator-defined drug-related AEs” value ([4]; SRD 48 mg single dose, n=6)?
The value was 4 (66.7) n (%).

What about the “Deaths, severe AEs, serious AEs, AEs of special interest or other significant AEs” value ([4]; SRD and MRD parts) of the same molecule?
The value was “no reported”.

What about the “ECG recordings or vital signs” value ([4]; SRD and MRD parts) of the same molecule?
The value was “no clinically relevant findings”.

What about the “Intensity of all AEs” value ([4]; SRD and MRD parts) of the same molecule?
Its value is “mild or moderate”.

And the Gastrointestinal disorders ([4]; SRD part, placebo 16.7%)?
Its Gastrointestinal disorders is 25.0%.

And the “Nervous system disorders (headache and dizziness)” value ([4]; SRD part, placebo 16.7%)?
The value was 41.7%.

What about the “Subjects with AEs” value ([4]; SRD part, placebo 16.7%) of the same molecule?
Its value is 66.7%.

What about the “Subjects with any AE” value ([4]; SRD total, n=12) of the same molecule?
Its value is 8 (66.7) n (%).

And the “Subjects with investigator-defined drug-related AEs” value ([4]; SRD total, n=12)?
The value was 6 (50.0) n (%).

What about the “Subjects with drug-related AEs” value ([4]; multiple doses (MRD total), placebo 12.5%) of the same molecule?
Its value is 37.5%.

And the “Subjects with drug-related AEs” value ([4]; single dose (SRD total), placebo 16.7%)?
The value was 50.0%.

What about the “Effect on lung function parameters” value ([5]; over the course of the trial) of the same molecule?
The value was “no clear effect”.

What about the “Trend towards a slight reduction in FVC over time (seen in placebo group)” value ([5]; data not shown) of the same molecule?
The value was “not observed”.

What about the “Human lung fibroblast proliferation” value [6] of the same molecule?
Its value is “inhibition”.

And the Myofibroblast transformation [6]?
Its Myofibroblast transformation is “inhibition”.

Reference: article PMC9589333 (ERJ Open Research, 2022)
